Results as given in ChEMBL document CHEMBL1145096, “Synthesis and cytotoxic activity of two novel 1-dodecylthio-2-decyloxypropyl-3-phosphatidic acid conjugates with gemcitabine and cytosine arabinoside” (J Med Chem, 2003).

Assays:
HL-60 = experiment: Inhibitory activity against HL-60 (human, promyelocytic leukemia) cell line; format: functional, cell-based
Summary of the method: (§1)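 Cells kept in log phase in RPMI-1640 with 10% FBS and 1% penicillin-streptomycin, humidified 5% CO2/95% air, 37 °C. Viability read by CellTiter 96 aqueous proliferation assay (microplate optical density). Drug-treated optical densities compared with untreated controls; IC50 obtained by nonlinear regression.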

HeLa = experiment: Inhibitory activity against HeLa (human, epitheloid carcinoma, cervix) cell line; format: functional, cell-based
Summary of the method: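 HeLa maintained in log phase in DMEM, 10% FBS, 1% penicillin-streptomycin, humidified 5% CO2 at 37 °C. Growth quantified with CellTiter 96 aqueous assay by microplate optical density. Values expressed relative to untreated controls; IC50 by nonlinear regression.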

BXPC-3 = experiment: Inhibitory activity against BxPC3 (human,pancreas,adenocarcinoma) cell line; format: functional, cell-based
Summary of the method: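 BxPC3 grown in log phase in RPMI-1640 plus 10% FBS, 10 mM HEPES, 1.5 g/L NaHCO3, sodium pyruvate and 1% penicillin-streptomycin, at 37 °C under 5% CO2. CellTiter 96 aqueous proliferation readout by optical density. Treated wells compared with untreated controls; IC50 from nonlinear regression.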

CEM-SS = experiment: Inhibitory activity against CEM-SS (human T-4 lymphoblastoid clone) cell line; format: functional, cell-based; summary of the method: as §1
MCF7 = experiment: Inhibitory activity against MCF-7/WT-2'' (human, breast carcinoma) cell line; format: functional, cell-based
Summary of the method: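 MCF7/WT-2' grown in log phase in D-MEM/F-12 with 10% FBS, 10 μg/mL insulin and 1% penicillin-streptomycin, 37 °C, 5% CO2. Read-out was CellTiter 96 aqueous proliferation assay (optical density) versus untreated control. IC50 derived by nonlinear regression.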

BG-1 cell line = experiment: Inhibitory activity against BG-1 (human, […] adenocarcinoma) cell line; format: functional, cell-based; summary of the method: as §1
SCC-25 = experiment: Inhibitory activity against SCC-25 (human, squamous cell carcinoma, tongue) cell line; format: functional, cell-based
Summary of the method: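 SCC-25 cultured in log phase in DMEM with 10% FBS, 400 ng/mL hydrocortisone and 1% penicillin-streptomycin, humidified 5% CO2/95% air, 37 °C. CellTiter 96 aqueous assay, optical density compared with untreated cells; IC50 from nonlinear regression.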

HT-29 = experiment: Inhibitory activity against HT-29 (human,colon,adenocarcinoma) cell line; format: functional, cell-based
Summary of the method: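 Colon line kept in log phase in McCoy's 5A modified medium with 10% FBS and 1% penicillin-streptomycin, 37 °C, 5% CO2 humidified. Proliferation measured by CellTiter 96 aqueous assay (optical density) against untreated cells; IC50 fitted by nonlinear regression.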

U373 MG = experiment: Inhibitory activity against U373-MG (human, glioblastoma) cell line; format: functional, cell-based, U-373MG ATCC
Summary of the method: (§2)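 Maintained in log phase in MEM with 10% FBS and 1% penicillin-streptomycin at 37 °C in humidified 5% CO2. Cell proliferation read with CellTiter 96 aqueous assay by optical density. Treated versus untreated control; IC50 calculated by nonlinear regression.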

SK-LU-1 = experiment: Inhibitory activity against SK-LU-1 (human,lung,adenocarcinoma) cell line; format: functional, cell-based; summary of the method: as §2

IC50 (HL-60) [nM]	IC50 (HeLa) [nM]	IC50 (BXPC-3) [nM]	IC50 (CEM-SS) [nM]	IC50 (MCF7) [nM]	IC50 (BG-1 cell line) [nM]	IC50 (SCC-25) [nM]	IC50 (HT-29) [nM]	IC50 (U373 MG) [nM]	IC50 (SK-LU-1) [nM]	Structure (SMILES)
67300										CCCCCCCCCCCCSCC(COP(=O)(O)OCC1OC(n2ccc(N)nc2=O)[C@@H](O)C1O)OCCCCCCCCCC (some centres not stated)
1800	690	1590	600	1730	1840	590	750	290	1120	CCCCCCCCCCCCSCC(COP(=O)(O)OC[C@H]1O[C@@H](n2ccc(N)nc2=O)C(F)(F)[C@@H]1O)OCCCCCCCCCC (some centres not stated)
760										Nc1ccn([C@@H]2O[C@H](CO)[C@@H](O)[C@@H]2O)c(=O)n1 [CYTARABINE]
330	8	160	30	1660	680	47	43	130	55	Nc1ccn([C@@H]2O[C@H](CO)[C@@H](O)C2(F)F)c(=O)n1 [GEMCITABINE]
